# Reference: publication PMC7941583 (Cancer Reports, 2020)
# The star is where a group is joined. Cbz = O=C(OCc1ccccc1)*; CH2F = FC*
# What was measured:
# LNCaP cells [1] = assay: Colony forming efficiency, LNCaP; type: cell-based, human; conditions: Figure 4A
# Procedure, shortened: (§1)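 Serum-free adapted cells were trypsinized (0.25% trypsin in PBS, 5 min, 37°C) into single-cell suspensions; suspensions under 90% trypan-blue-viable were discarded. 1000 cells per 65-mm dish were grown 21 days at 37°C, 5% CO2, in RPMI 1640 plus ITS+1 with test compound, refreshed every 5 days. Colonies were fixed in 1% formaldehyde and stained with methylene blue. CFE = colonies/cells inoculated × 100.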
# PC‐3 cells [2] = assay: Colony forming efficiency, PC‐3; type: cell-based, human; conditions: PC‐3, Figure 4A
# Procedure, shortened: as §1
# DU145 cells [3] = assay: Colony forming efficiency, DU145; type: cell-based, human; conditions: DU145, Figure 4A
# Procedure, shortened: as §1
# LNCaP cells [4] = assay: Cell cycle analysis; type: cell-based, human; conditions: 10^−6 M; for proportion of cells sub‐G0/G1: 48‐hour timepoint
# Procedure, shortened: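 Serum-free adapted LNCaP cells treated with test compound over a time course to 48 h. Harvested cells stained with propidium iodide and analysed by flow cytometry. Phases were assigned by DNA content: 2n is G1, 4n is G2/M, and between 2n and 4n is S. Cells below 2n (sub-G1) were scored as apoptotic. Results are percentages of cells per phase.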
# LNCaP cells [5] = assay: TUNEL assay of apoptosis; type: cell-based, human; conditions: for proportion of apoptotic cells (TUNEL): 10^−6 M, 60 hours post‐treatment
# Procedure, shortened: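 Serum-free adapted LNCaP cells (5 × 10^5 per 75 cm2 flask) were treated with 10−6 M test compound or vehicle over a time course. Z-VAD-FMK (50 μM) was added 1 h before compound where indicated. Adherent plus floating cells were cytospun and stained by TdT fluorescein in situ labelling. Positive cells were counted per 500 cells in five fields, on three slides per sample; results are % apoptotic cells.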
# RARα = target: T1, RARα (Homo sapiens, UniProt P10276); conditions: binding affinities of synthetic retinoids; cited from earlier work
# T1 sequence (P10276 183-417 limits assumed): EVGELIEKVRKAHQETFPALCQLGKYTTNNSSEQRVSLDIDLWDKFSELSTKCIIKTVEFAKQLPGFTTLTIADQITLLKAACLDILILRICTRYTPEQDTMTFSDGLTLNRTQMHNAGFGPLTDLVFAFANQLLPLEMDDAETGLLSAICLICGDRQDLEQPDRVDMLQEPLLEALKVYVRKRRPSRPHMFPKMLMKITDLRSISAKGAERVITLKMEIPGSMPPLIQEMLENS
# RARβ = target: T2, RARβ (Homo sapiens, UniProt P10826); conditions: binding affinities of synthetic retinoids; cited from earlier work
# T2 sequence (P10826 183-417 limits assumed): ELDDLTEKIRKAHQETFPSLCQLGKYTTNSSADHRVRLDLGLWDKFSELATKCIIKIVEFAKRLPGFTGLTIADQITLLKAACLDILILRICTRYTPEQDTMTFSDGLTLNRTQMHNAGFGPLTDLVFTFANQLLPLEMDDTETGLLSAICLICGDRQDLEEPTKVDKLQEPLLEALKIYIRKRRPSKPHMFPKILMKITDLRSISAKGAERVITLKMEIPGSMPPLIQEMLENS
# RARγ = target: T3, RARγ (Homo sapiens, UniProt P13631); conditions: binding affinities of synthetic retinoids; cited from earlier work
# T3 sequence (P13631 185-419 limits assumed): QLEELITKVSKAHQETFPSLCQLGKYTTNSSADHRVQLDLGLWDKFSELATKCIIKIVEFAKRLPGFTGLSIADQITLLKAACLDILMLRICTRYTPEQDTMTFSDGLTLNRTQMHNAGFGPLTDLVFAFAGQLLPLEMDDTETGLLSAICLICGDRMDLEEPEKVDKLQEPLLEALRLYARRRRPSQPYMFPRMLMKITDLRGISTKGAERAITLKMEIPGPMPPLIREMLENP
# LNCaP cells [6] = conditions: previous data; cited from earlier work
# LNCaP cells [7] = assay: Cell growth; type: cell-based, human
# LNCaP cells [8] = assay: Adipogenic differentiation; type: cell-based, human
# LNCaP cells [9] = assay: Metabolic activity; type: cell-based, human; conditions: concentrations of 10^−6 M and above
# Procedure, shortened: (§2)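 Serum-free adapted LNCaP, PC-3, DU145 or RWPE-1 cells were seeded at 400 cells/well in RPMI-1640 plus ITS+1. Test compound was added at seeding and again at day 2 by medium change. Viability was read at day 5 as intracellular ATP by luminescence (ViaLight HS). Results are % viable cells relative to vehicle control; at least three experiments in triplicate, mean ± SD.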
# PC‐3 cells [10] = assay: Metabolic activity; type: cell-based, human; conditions: PC‐3, concentrations of 10^−6 M and above
# Procedure, shortened: as §2
# DU145 cells [11] = assay: Metabolic activity; type: cell-based, human; conditions: DU145, concentrations of 10^−6 M and above
# Procedure, shortened: as §2
# RWPE‐1 cells = assay: Metabolic activity; type: cell-based, human; conditions: non‐tumorigenic RWPE‐1 compared with PC cell lines
# Procedure, shortened: as §2
# LNCaP cells [12] = assay: Agarose gel electrophoresis of DNA; type: cell-based, human; conditions: time course
# caspase‐3 = assay: Fluorometric caspase‐3 activity in LNCaP lysates; type: cell-based, human; conditions: 10^−6 M
# Procedure, shortened: (§3)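 Serum-free adapted LNCaP cells were treated with 10−6 M test compound, with pan-caspase inhibitor and etoposide arms as indicated. Lysate was mixed with an equal volume of 20 mM HEPES pH 7.5, 10% glycerol, 2 mM DTT containing 50 μM substrate: DEVD-AFC (caspase-3), IETD-AFC (caspase-8) or LEHD-AFC (caspase-9). Background wells lacked lysate. Fluorescence was read at 400 nm excitation/508 nm emission, expressed as fold over control.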
# caspase‐8 = assay: Fluorometric caspase‐8 activity in LNCaP lysates; type: cell-based, human; conditions: 10^−6 M
# Procedure, shortened: as §3
# caspase‐9 = assay: Fluorometric caspase‐9 activity in LNCaP lysates; type: cell-based, human; conditions: 10^−6 M
# Procedure, shortened: as §3
# PC‐3 cells [13] = assay: Cell growth; type: cell-based, human
# DU145 cells [14] = assay: Cell growth; type: cell-based, human
Compound,"colony forming efficiency (CFE), antagonists (LNCaP cells [1])","colony forming efficiency (CFE), antagonists (PC‐3 cells [2])","colony forming efficiency (CFE), antagonists (DU145 cells [3])",proportion of apoptotic cells (TUNEL) (LNCaP cells [5]),ED50 RARα (RARα) [nM],ED50 RARβ (RARβ) [nM],ED50 RARγ (RARγ),also measured
"CCc1ccc(C2=CC(C)(C)Sc3ccc(C#Cc4ccc(C(=O)O)cc4)cc32)cc1 [AGN194310, 4‐[[4‐(4‐Ethylphenyl)‐2,2‐dimethyl‐(2H)‐thiochromen‐6‐yl]‐ethynyl]‐benzoic acid]",diminished the CFE,diminished the CFE,diminished the CFE,35%,4.3,5,2 nM,proportion of cells in G1 phase (LNCaP cells [4]): gradually increased; proportion of cells in S‐phase (LNCaP cells [4]): fall; proportion of cells sub‐G0/G1 (LNCaP cells [4]): ~60%; colony formation (LNCaP cells [6]): inhibited colony formation
"CC1(C)CCC(C)(C)c2c1cc(C(=O)Nc1cc(F)c(C(=O)O)c(F)c1)c(O)c2Cl [AGN195183, 4‐(4‐Chloro‐3‐hydroxy‐5,5,8,8‐tetramethyl‐5,6,7,8‐tetrahydronaphthalene‐2‐carboxamido)‐2,6‐difluorobenzoic acid]",–,–,–,–,20.1,>5000,>5000 nM,–
"CCOc1c(Br)cc(C(=O)Nc2ccc(C(=O)O)cc2)cc1C(=O)c1ccc(C)cc1 [AGN196996, 4‐(3‐Bromo‐4‐ethoxy‐5‐(4‐methylbenzoyl)benzamido)benzoic acid]","neither ATRA, nor the RARα‐selective antagonist AGN196996 (Figure 1, S1C, S1F and Table 1) proved as effective AGN205728 or AGN194310","neither ATRA, nor the RARα‐selective antagonist AGN196996 (Figure 1, S1C, S1F and Table 1) proved as effective AGN205728 or AGN194310","neither ATRA, nor the RARα‐selective antagonist AGN196996 (Figure 1, S1C, S1F and Table 1) proved as effective AGN205728 or AGN194310",little evidence of induction of apoptosis,3.9,4036,>10 000 nM,"effect of co‐treatment on AGN195183‐mediated growth inhibition (LNCaP cells [7]; 4 days, AGN196996 10^−8 M with AGN195183 10^−8 M): abolished AGN195183‐mediated growth inhibition; effect of co‐treatment with ATRA on proliferation (LNCaP cells [7]; 4 days, AGN196996 10^−8 M with ATRA 10^−8 M): promoted proliferation of LNCaP cells"
"CC1(C)CCC(C)(C)c2cc(/C(=N\O)c3cc4cc(C(=O)O)ccc4[nH]3)ccc21 [AGN205327, 2‐[(E)‐N‐Hydroxy‐C‐(5,5,8,8‐tetramethyl‐6,7‐dihydronaphthalen‐2‐yl)carbonimidoyl]‐1H‐indole‐5‐carboxylic acid]",–,–,–,–,3766.0,734,32 nM,"effect on ciglitazone‐induced adipogenesis (LNCaP cells [8]; AGN205327 added later than 48 hours post‐induction): failed to have any effect; inhibition of ciglitazone‐induced adipogenic differentiation (LNCaP cells [8]; ciglitazone (10^−7 M), AGN205327 10^−7 M given between 48 hours pre‐ and post‐addition of ciglitazone): ≤ 70%"
"Cc1ccc(C2=CCC(C)(C)c3cc(C(/C=C/c4ccc(C(=O)O)cc4)=N/O)ccc32)cc1 [AGN205728, 4‐[(E,3E)‐3‐[8,8‐Dimethyl‐5‐(4‐methylphenyl)‐7H‐naphthalen‐2‐yl]‐3‐hydroxyiminoprop‐1‐enyl]benzoic acid]",diminished the CFE,diminished the CFE,diminished the CFE,40%,2400.0,4248,3 nM,metabolic activity (LNCaP cells [9]): abolishing metabolic activity; metabolic activity (PC‐3 cells [10]): abolishing metabolic activity; metabolic activity (DU145 cells [11]): abolishing metabolic activity; response of metabolic activity (RWPE‐1 cells): significantly diminished response; proportion of cells in G1 phase (LNCaP cells [4]): gradually increased; proportion of cells in S‐phase (LNCaP cells [4]): fall; proportion of cells sub‐G0/G1 (LNCaP cells [4]): ~40%; DNA fragmentation pattern (LNCaP cells [12]): discrete laddering pattern that is typical of cells undergoing apoptosis; activation of caspase‐3 (caspase‐3): failed to activate; activation of caspase‐8 (caspase‐8): failed to activate; activation of caspase‐9 (caspase‐9): failed to activate
"CC1=C(/C=C/C(C)=C/C=C/C(C)=C/C(=O)O)C(C)(C)CCC1 [ATRA, All‐trans‐retinoic acid]",–,–,–,–,–,–,–,"effect on cell growth (LNCaP cells [7]; 10^−8 M and above): progressively diminished cell growth; increase in cell numbers (LNCaP cells [7]; 5 days, 10^−11‐10^−9 M): up to 1.5 fold; effect on cell growth (PC‐3 cells [13]; PC‐3, 10^−8 M and above): progressively diminished cell growth; increase in cell numbers (PC‐3 cells [13]; PC‐3, 5 days, 10^−11‐10^−9 M): up to 1.5 fold; effect on cell growth (DU145 cells [14]; DU145, 10^−8 M and above): progressively diminished cell growth; increase in cell numbers (DU145 cells [14]; DU145, 5 days, 10^−11‐10^−9 M): up to 1.5 fold"
O=C(Nc1ccccc1)c1cc([N+](=O)[O-])ccc1Cl [GW9662],–,–,–,–,–,–,–,"inhibition of accumulation of lipid droplets (LNCaP cells [8]; differentiation medium, day 14, AGN205327 10^−7 M, GW9662 10^−5 M): of a similar order"
Cbz-Val-Ala-Asp-CH2F [reference compound],–,–,–,–,–,–,–,"effect of pre‐treatment on AGN205728‐induced apoptosis (TUNEL) (LNCaP cells [5]; Z‐VAD‐FMK 5 × 10^−5 M, AGN205728 10^−6 M): failed to diminish induction of apoptosis by AGN205728"
